Where only a bound is given, the exact number is not on record here.

For orientation: IC50 means the concentration that inhibits the measured activity by half. Low readings indicate higher potency, high ones lower potency.

T1 sequence (P47871 whole entry): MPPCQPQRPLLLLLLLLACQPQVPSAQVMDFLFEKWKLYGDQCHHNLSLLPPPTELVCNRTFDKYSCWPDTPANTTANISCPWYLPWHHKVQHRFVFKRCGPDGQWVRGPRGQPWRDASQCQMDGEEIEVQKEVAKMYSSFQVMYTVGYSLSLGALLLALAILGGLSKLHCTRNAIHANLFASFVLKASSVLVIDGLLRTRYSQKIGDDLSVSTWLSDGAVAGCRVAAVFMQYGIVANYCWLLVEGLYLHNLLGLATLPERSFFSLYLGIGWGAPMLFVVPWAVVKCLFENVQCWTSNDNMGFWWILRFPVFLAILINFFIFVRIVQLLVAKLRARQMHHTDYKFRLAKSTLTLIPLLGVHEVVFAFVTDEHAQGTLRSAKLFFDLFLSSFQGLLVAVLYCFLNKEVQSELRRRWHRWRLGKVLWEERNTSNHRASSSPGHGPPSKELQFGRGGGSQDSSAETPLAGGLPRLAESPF

The first experiment has as its target T1, Glucagon receptor (Homo sapiens, UniProt P47871). The experiment is described as follows: Inhibitory concentration against cAMP production in hGR-CHO cells. It counts as functional, cell-based. The procedure, abridged: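 hGR-CHO cells grown to confluency, preincubated 10 min at 37 °C in assay buffer, then 10 min with 100 µM isobutylmethylxanthine. Test compound at 10 nM to 10 µM final, then glucagon at 10 pM final; 15 min incubation. Stopped with 65% ethanol; extracted cAMP measured by SPA assay. DMSO 0.1% control.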
In general terms: cAMP levels reflect the balance of adenylyl cyclase and phosphodiesterase activity.
For `CC(C)=Cc1c(C(C)C)nc(C(C)C)c(CO)c1-c1ccc(F)cc1`, the IC50 was determined as 2000 nM.

The next experiment addresses T1, Glucagon receptor. The experiment is described as follows: Inhibitory concentration against binding to the human glucagon receptor (hGR).
`CCc1nc(CC)c(CO)c(-c2ccccc2)c1CC`: the IC50 was over 20000 nM.
Same read-out and setting: next, `CC(C)=Cc1c(C(C)C)nc(C(C)C)c(CO)c1-c1ccc(F)cc1`: 7000 nM; `CCCCc1c(C(C)C)nc(C(C)C)c(C(C)O)c1-c1ccc(F)cc1` (configuration not stated): 250 nM.
Take `CCCCCc1c(C)nc(C)c(CO)c1-c1ccccc1`: the IC50 is over 20000 nM.
The same measure, in the same setting: next, `CC(C)c1nc(C(C)C)c(CO)c(-c2ccc(F)cc2)c1CO`: over 20000 nM; `CCc1c(C(C)C)nc(C(C)C)c(CO)c1-c1ccccc1`: 1800 nM; `C=Cc1c(C(C)C)nc(C(C)C)c(CO)c1-c1ccc(F)cc1`: 6000 nM.
The same measure, in the same setting: next, `COC(=O)c1c(C(C)C)nc(C(C)C)c(CO)c1-c1ccc(F)cc1`: 9500 nM; `CCCCCc1c(C(C)C)nc(C(C)C)c(CO)c1-c1ccccc1`: 1400 nM; `CCCCCc1c(C(C)C)nc(C(C)C)c(CO)c1-c1ccc(F)cc1`: 700 nM.
`CCCCCc1c(C(C)C)nc(C(C)C)c([C@@H](C)O)c1-c1ccc(F)cc1` (single isomer, unassigned) gave an IC50 of 150 nM.
The same measure, in the same setting: next, `COCc1c(C(C)C)nc(C(C)C)c(CO)c1-c1ccc(F)cc1`: 9000 nM; `CCCCCc1c(CC)nc(CC)c(CO)c1-c1ccccc1`: 20000 nM.
Turning to `CCc1c(C)nc(C)c(CO)c1-c1ccccc1`, the IC50 was over 20000 nM.
`CCCCCCc1c(C(C)C)nc(C(C)C)c(CO)c1-c1ccc(F)cc1`: the IC50 is 350 nM.
Still for that read-out and setting: next, `CCCCCc1c(C(C)C)nc(C(C)C)c(C(C)O)c1-c1ccc(F)cc1` (configuration not stated): 300 nM.

(Values after ChEMBL document CHEMBL1135047, “Discovery of 5-hydroxyalkyl-4-phenylpyridines as a new class of glucagon receptor antagonists” (Bioorg Med Chem Lett, 2002).)
